Measurements taken from ChEMBL document CHEMBL5325503, “Structure Guided Design, Synthesis, and Biological Evaluation of Oxetane-Containing Indole Analogues” (Bioorg Med Chem, 2023).
Active and inactive are the calls of the source. No cut-off for these calls is given here.

How the values were obtained:
Tubulin = Tubulin (Bos taurus, UniProt Q6B856+Q862L2+Q862F3); test: Inhibition of bovine brain tubulin polymerization preincubated for 15 mins followed by GTP addition and measured after 20 mins by turbidimetric analysis
Procedure, shortened: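 Mixtures (0.25 mL final) held 10 μM (1 mg/mL) bovine brain tubulin, 0.8 M monosodium glutamate pH 6.6, 4% DMSO and compound. Preincubated 15 min at 30 °C without GTP, chilled to 0 °C, then GTP added to 0.1 mM final. Warmed to 30 °C, turbidity followed at 350 nm for 20 min. IC50 = concentration halving polymerization extent at 20 min.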

MCF7 [1] = test: Cytotoxicity against human MCF7 cells assessed as inhibition of cell growth incubated for 96 hrs by SRB assay; settings: MCF7, 96 h
MDA-MB-231 = test: Cytotoxicity against human MDA-MB-231 cells assessed as inhibition of cell growth incubated for 48 hrs by SRB assay; format: functional, cell-based; settings: MDA-MB-231, 48 h
Procedure, shortened: (§1)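 Seeded at 12,000 cells/well in triplicate and grown 24 h at 37 °C, 5% CO2 in high-glucose DMEM with 10% FBS and 30 μg/mL gentamicin. Serial dilutions in medium from 10 mg/mL DMSO stocks, 48 h exposure. Fixed with TCA (6% final), SRB-stained, dye solubilized in 10 mM Tris, A530.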

PANC-1 [2] = test: Cytotoxicity against human PANC-1 cells assessed as inhibition of cell growth incubated for 48 hrs by SRB assay; format: functional, cell-based; settings: PANC-1, 48 h; procedure, shortened: as §1
PANC-1 [3] = test: Inhibition of cell migration in human PANC-1 cells at 0.5 to 1 uM incubated for 48 hrs by scratch wound healing assay; format: functional, cell-based; settings: dose 0.5-1 µM
Procedure, shortened: (§2)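 About 1 × 10^5 cells seeded per well of a 6-well plate in DMEM with 10% heat-inactivated FBS and 30 μg/mL gentamicin at 37 °C, 5% CO2. Grown to 70–80% confluency, scratched with a 10 μL pipette tip, medium replaced. Two wells per condition at 0.5 or 1 μM, DMSO ≤0.2% final, with two control wells. Gap imaged by automated microscopy (4X) over 48 h.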

PANC-1 [4] = test: Inhibition of cell migration in human PANC-1 cells at 0.5 uM incubated for 1 to 40 hrs by scratch wound healing assay; format: functional, cell-based; settings: time 1-40 hrs; procedure, shortened: as §2
PANC-1 [5] = test: Inhibition of cell migration in human PANC-1 cells at 1 uM incubated at 40 hrs by scratch wound healing assay; format: functional, cell-based; procedure, shortened: as §2
MCF7 [6] = test: Cytotoxicity against human MCF7 cells assessed as inhibition of cell growth incubated for 48 hrs by SRB assay; format: functional, cell-based; settings: MCF7, 48 h

IC50 (Tubulin) [nM] | SMILES | IC50 (MCF7 [1]) [nM] | IC50 (MDA-MB-231) [nM] | IC50 (PANC-1 [2]) [nM] | inhibition (PANC-1 [3]) | inhibition (PANC-1 [4]) | inhibition (PANC-1 [5]) | IC50 (MCF7 [6]) [nM]
> 20000 | COc1cc(C2(c3c(-c4ccccc4)[nH]c4ccccc34)COC2)cc(OC)c1OC | > 5000 |  |  |  |  |  | 
> 20000 | COc1cc(C2(c3c(-c4ccccc4)[nH]c4cc(Br)ccc34)COC2)cc(OC)c1OC | 470 | 1900 | 430 | Active | Active | Active | 
> 20000 | COc1ccc2[nH]c(-c3ccc(C)cc3)c(C3(c4cc(OC)c(OC)c(OC)c4)COC3)c2c1 | > 5000 |  |  |  |  |  | 
> 20000 | COc1cc(C2(c3c(-c4ccccc4)[nH]c4cc(Cl)ccc34)COC2)cc(OC)c1OC | 840 | 2200 | 1100 |  |  |  | 
> 20000 | COc1cc(C2(c3c(-c4ccc(C)cc4)[nH]c4ccccc34)COC2)cc(OC)c1OC | > 5000 |  |  |  |  |  | 
> 20000 | COc1ccc2[nH]c(-c3ccccc3)c(C3(c4cc(OC)c(OC)c(OC)c4)COC3)c2c1 | 3200 |  |  |  |  |  | 
> 20000 | COc1ccc(-c2[nH]c3ccccc3c2C2(c3cc(OC)c(OC)c(OC)c3)COC2)cc1 | > 5000 |  |  |  |  |  | 
> 20000 | COc1cc(C2(c3c(-c4ccc(C)cc4)[nH]c4cc(Br)ccc34)COC2)cc(OC)c1OC | 1700 |  |  |  |  |  | 
> 20000 | COc1cc(C2(c3c(-c4ccccc4)[nH]c4ccc(Br)cc34)COC2)cc(OC)c1OC | 2200 |  |  |  |  |  | 
> 20000 | COc1cc(C2(c3c(-c4ccc(C)cc4)[nH]c4cc(Cl)ccc34)COC2)cc(OC)c1OC | 2700 |  |  |  |  |  | 
> 20000 | COc1cc(C2(c3c(-c4ccccc4)[nH]c4c(OC)cccc34)COC2)cc(OC)c1OC | 780 | 3000 | 440 | Active | Active | Active | 
> 20000 | COc1cccc(-c2[nH]c3ccccc3c2C2(c3cc(OC)c(OC)c(OC)c3)COC2)c1 | 4800 |  |  |  |  |  | 

SMILES | IC50 (Tubulin) [nM] | IC50 (MCF7 [1]) [nM] | IC50 (MDA-MB-231) [nM] | IC50 (PANC-1 [2]) [nM] | inhibition (PANC-1 [3]) | inhibition (PANC-1 [4]) | inhibition (PANC-1 [5]) | IC50 (MCF7 [6]) [nM]
COc1ccc(-c2[nH]c3cc(Cl)ccc3c2C2(c3cc(OC)c(OC)c(OC)c3)COC2)cc1 | > 20000 |  |  |  |  |  |  | 3700
COc1ccc2c(C3(c4cc(OC)c(OC)c(OC)c4)COC3)c(-c3ccc(OC)c(O)c3)[nH]c2c1 | > 20000 |  |  |  |  |  |  | 1600
